# Results taken from ChEMBL document CHEMBL1149771, “Antimicrobial studies of 2,4-dichloro-5-fluorophenyl containing oxadiazoles” (2008).
# Columns and labels:
# Type in all cases: functional
# Escherichia coli [1] = assay: Antibacterial activity against Escherichia coli ATCC 25922 at 35 degC after 18 to 24 hrs
# Method in brief: (§1)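 Bactericidal endpoint (MBC) taken from the broth-dilution MIC tubes. 0.1 ml from each tube was spread on agar plates and c.f.u. counted after 18–24 h. MBC was the lowest concentration completely killing the bacteria.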
# Staphylococcus aureus [2] = assay: Antibacterial activity against Staphylococcus aureus ATCC 25923 at 35 degC after 18 to 24 hrs; method in brief: as §1
# Pseudomonas aeruginosa [3] = assay: Antibacterial activity against Pseudomonas aeruginosa ATCC 27853 at 35 degC after 18 to 24 hrs; method in brief: as §1
# Escherichia coli [4] = assay: Antibacterial activity against Escherichia coli ATCC 25922 at 37 degC after 24 hrs by disc diffusion method
# Method in brief: (§2)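 Disc diffusion on nutrient agar. Plates were spread with 1–2 × […] c.f.u./ml inoculum (0.5 McFarland). Sterile 6.25 mm filter-paper discs were soaked in a known concentration of compound and placed on the agar. Plates were inverted and incubated 24 h at 37 °C. Inhibition zones (mm) were read against solvent and growth controls, with ciprofloxacin as reference.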
# [5] = test system: Trichophyton mentagrophytes; assay: Antifungal activity against Trichophyton mentagrophytes at 37 degC after 3 to 4 days by agar dilution method; conditions: in the assay text read “agar diffusion method” for “agar dilution method”
# Method in brief: (§3)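 Agar well diffusion for fungi, compounds in DMSO. Sabouraud agar was adjusted to pH 5.7 and lawned with a saline spore suspension (a loopful in 3 ml). Plates were dried 1 h at 37 °C, then wells were punched. Incubation was 3–4 days at 37 °C, with controls in triplicate. Inhibition zones were measured against controls, with griseofulvin as standard.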
# Staphylococcus aureus [6] = assay: Antibacterial activity against Staphylococcus aureus ATCC 25923 at 37 degC after 24 hrs by disc diffusion method; method in brief: as §2
# Candida albicans [7] = assay: Antifungal activity against Candida albicans at 35 degC after 48 hrs
# Method in brief: (§4)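 Fungicidal endpoint (MFC). 0.1 ml from each broth-dilution tube was spread on agar plates and c.f.u. counted after 48 h at 35 °C. MFC was the lowest concentration killing 99.9% of the inoculum.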
# Pseudomonas aeruginosa [8] = assay: Antibacterial activity against Pseudomonas aeruginosa ATCC 27853 at 37 degC after 24 hrs by broth dilution method; conditions: ATCC 27853, 24 h
# Method in brief: (§5)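 Broth dilution MIC. Nutrient broth held two-fold serial dilutions of compound and was inoculated with about 5 × 10⁵ c.f.u. of actively dividing bacteria. Cultures ran 24 h at 37 °C, with growth checked visually and spectrophotometrically. MIC was the lowest concentration arresting growth. Ciprofloxacin was the standard.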
# Aspergillus fumigatus [9] = assay: Antifungal activity against Aspergillus fumigatus at 35 degC after 48 hrs by broth dilution method
# Method in brief: (§6)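 Fungal MIC by broth dilution. Two-fold serial dilutions of compound in nutrient broth were inoculated with about 1.6 × 10⁴–6 × 10⁴ c.f.u./ml. Incubation was 48 h at 35 °C. MIC was the lowest concentration arresting fungal growth.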
# Staphylococcus aureus [10] = assay: Antibacterial activity against Staphylococcus aureus ATCC 25923 at 37 degC after 24 hrs by broth dilution method; conditions: ATCC 25923, 24 h; method in brief: as §5
# Klebsiella pneumoniae [11] = assay: Antibacterial activity against Klebsiella pneumoniae ATCC 25922 at 37 degC after 24 hrs by broth dilution method; conditions: recultured, in the assay text read “Klebsiella pneumoniae (recultured)” for “Klebsiella pneumoniae ATCC 25922”; method in brief: as §5
# [12] = test system: Trichophyton mentagrophytes; assay: Antifungal activity against Trichophyton mentagrophytes at 35 degC after 48 hrs by broth dilution method; method in brief: as §6
# Aspergillus fumigatus [13] = assay: Antifungal activity against Aspergillus fumigatus at 37 degC after 3 to 4 days by agar […] method; method in brief: as §3
# Aspergillus fumigatus [14] = assay: Antifungal activity against Aspergillus fumigatus at 35 degC after 48 hrs; method in brief: as §4
# Talaromyces marneffei [15] = assay: Antifungal activity against Penicillium marneffei at 35 degC after 48 hrs; method in brief: as §4
# Escherichia coli [16] = assay: Antibacterial activity against Escherichia coli ATCC 25922 at 37 degC after 24 hrs by broth dilution method; conditions: ATCC 25922, 24 h; method in brief: as §5
# Candida albicans [17] = assay: Antifungal activity against Candida albicans at 37 degC after 3 to 4 days by agar dilution method; method in brief: as §3
# Talaromyces marneffei [18] = assay: Antifungal activity against Penicillium marneffei at 37 degC after 3 to 4 days by agar […] method; method in brief: as §3
# [19] = test system: Trichophyton mentagrophytes; assay: Antifungal activity against Trichophyton mentagrophytes at 35 degC after 48 hrs; method in brief: as §4
# Klebsiella pneumoniae [20] = assay: Antibacterial activity against Klebsiella pneumoniae ATCC 25922 at 35 degC after 18 to 24 hrs; conditions: recultured, in the assay text read “Klebsiella pneumoniae (recultured)” for “Klebsiella pneumoniae ATCC 25922”; method in brief: as §1
# Candida albicans [21] = assay: Antifungal activity against Candida albicans at 35 degC after 48 hrs by broth dilution method; method in brief: as §6
# Pseudomonas aeruginosa [22] = assay: Antibacterial activity against Pseudomonas aeruginosa ATCC 27853 at 37 degC after 24 hrs by disc diffusion method; method in brief: as §2
# Klebsiella pneumoniae [23] = assay: Antibacterial activity against Klebsiella pneumoniae ATCC 25922 at 37 degC after 24 hrs by disc diffusion method; method in brief: as §2
# Talaromyces marneffei [24] = assay: Antifungal activity against Penicillium marneffei at 35 degC after 48 hrs by broth dilution method; method in brief: as §6
MIC (Pseudomonas aeruginosa [8]) [µg/mL],MIC (Aspergillus fumigatus [9]) [µg/mL],MIC (Staphylococcus aureus [10]) [µg/mL],MIC (Klebsiella pneumoniae [11]) [µg/mL],MIC [12] [µg/mL],MIC (Escherichia coli [16]) [µg/mL],MIC (Candida albicans [21]) [µg/mL],MIC (Talaromyces marneffei [24]) [µg/mL],Compound,MBC (Escherichia coli [1]) [µg/mL],MBC (Staphylococcus aureus [2]) [µg/mL],MBC (Pseudomonas aeruginosa [3]) [µg/mL],inhibition zone (IZ) (Escherichia coli [4]) [mm],inhibition zone (IZ) [5] [mm],MFC (Candida albicans [7]) [µg/mL],MFC (Aspergillus fumigatus [14]) [µg/mL],MFC (Talaromyces marneffei [15]) [µg/mL],inhibition zone (IZ) (Talaromyces marneffei [18]) [mm],MFC [19] [µg/mL],MBC (Klebsiella pneumoniae [20]) [µg/mL],inhibition zone (IZ) (Pseudomonas aeruginosa [22]) [mm],other results
6.25,6.25,6.25,6.25,6.25,6.25,6.25,6.25,Cc1cc(Cl)ccc1OCc1nnc(-c2cc(F)c(Cl)cc2Cl)o1,12.5,6.25,6.25,24,22,6.25,6.25,6.25,19,25,6.25,29,inhibition zone (IZ) (Staphylococcus aureus [6]): 20 mm; inhibition zone (IZ) (Aspergillus fumigatus [13]): 25 mm; inhibition zone (IZ) (Candida albicans [17]): 28 mm; inhibition zone (IZ) (Klebsiella pneumoniae [23]): 19 mm
25,> 100,> 100,25,> 100,6.25,6.25,12.5,Fc1cc(-c2cc(-c3nnc(COc4ccccc4Cl)o3)c3ccccc3n2)c(Cl)cc1Cl,50,> 100,50,20,,12.5,> 100,25,12,> 100,100,22,Activity [5]: >100 µg/mL; Activity (Staphylococcus aureus [6]): >100 µg/mL; Activity (Aspergillus fumigatus [13]): >100 µg/mL; inhibition zone (IZ) (Candida albicans [17]): 20 mm; Activity (Klebsiella pneumoniae [23]): >100 µg/mL
25,> 100,12.5,12.5,6.25,25,> 100,12.5,Cc1ccc(OCc2nnc(-c3cc(-c4cc(F)c(Cl)cc4Cl)nc4ccccc34)o2)cc1,50,100,50,10,17,> 100,> 100,25,15,6.25,25,8,inhibition zone (IZ) (Staphylococcus aureus [6]): 15 mm; Activity (Aspergillus fumigatus [13]): >100 µg/mL; Activity (Candida albicans [17]; in the assay text read “agar diffusion method” for “agar dilution method”): >100 µg/mL; inhibition zone (IZ) (Klebsiella pneumoniae [23]): 15 mm
